Compound activity: PubChem BioAssay, Broad Institute
Compounds with a hit are over-represented: about 1.9% of the library has one in this group of screens.
F508del corr – F508del CFTR correction, initial screen, CFBE line, single point | CFBE cells, YFP halide quenching; stimulated with forskolin plus potentiator P3; % fluorescence drop versus neutral controls | AID 720511, 2013 | activity (quench increase), % at 7.58 µM | 350,000 compounds, 0.36% hits;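 active = mean added fluorescence quench of at least 8% versus neutral control, with both replicates also reaching 8%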;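 note: cells transiently co-express mutant CFTR-F508del with the halide-sensitive YFP; corrector assay measuring rescue of mutant channel to the surface after 24 h compound exposure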
PGC1a acetyl inh – inhibitors of PGC1a acetylation signal, primary screen, cell-based, U2OS, AlphaScreen, inhibitor mode; AlphaScreen anti-acetyl-lysine; with virally co-expressed GCN5 acetyltransferase; inhibition, % at 15.6 µM; 350,000 compounds, 0.17% hits; AID 651687, 2012;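 active = every replicate shows inhibition of at least 40%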;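 note: 0% = neutral control wells and 100% = positive control wells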
DENV2 CPE – inhibitors of DENV2 cytopathic effect, primary screen, cell-based, plate reader, single concentration. DENV2-infected cells, cytopathic effect rescue. CPE inhibition, % at 9.99 µM. AID 651640, 2012. 350,000 compounds, 1.7% hits; in the data active = CPE inhibition above about 20%, passing the limit was not always enough; tested in BHK-21 cells;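 note: 0% = median of neutral control wells and 100% = median of positive control wells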
XiGFP reactiv – activators of inactive X chromosome reactivation, primary screen, imaging, XiGFP fibroblasts, GFP high-content imaging, set 2. activation, % at 7.58 µM. AID 743238, 2013. 360,000 compounds, 0.055% hits. XiGFP mouse fibroblasts, % GFP-positive cells imaging, 3 d; cells co-treated with 5-aza-dC sensitizer; scaled so ellipticine positive control = 100%;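 active = mean normalized replicate activation at least 10% and every replicate at or above 10%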;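 note: 0% = median of on-plate neutral control wells and 100% = ellipticine 6 µM median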
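System: XiGFP fibroblasts, SV40-immortalized. Medium: DMEM plus 5-aza-dC sensitizer. Doses: single point. Timing: 3 d treatment, 15 min room-temperature fixation. Control set: ellipticine 6 µM.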
Cneo AK release – Cryptococcus neoformans cell lysis inducers, primary screen, AK release luminescence, single concentration; lysis activity, % at 15 µM; C. neoformans lysis, adenylate kinase release luminescence, 4 h; normalised: neutral wells 0, clomiphene wells 100; 360,000 compounds, 0.2% hits;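 active = mean lysis activity across replicates of at least 80%, whatever share of replicates individually reach that level; inactive = mean lysis activity below 80%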
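Assay system: log-phase C. neoformans yeast / Quantity: yeast cell density of 5 × 10^6 cells/mL / Medium: fresh YPD growth medium / Compound: single dose / Timing: static 4 h at 37 °C with compound, 1 h detection / Measured by: adenylate kinase release luminescence / Read-out: lysis from increased AK signal / Benchmarks: Clomiphene as positive lysis control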
FN deposit inh – inhibitors of fibronectin matrix deposition, primary screen, AH1F cells, Alexa488-fibronectin fluorescence, plate reader. AH1F fibroblasts, overnight. inhibition, % at 12.6 µM. 350,000 compounds, 0.086% hits. AID 743247, 2014;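 active = mean inhibition across replicates of 30% or more, regardless of how many single replicates reach that level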;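 note: positive control wells lacked labelled fibronectin entirely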
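material = AH1F fibroblast monolayer depositing Alexa488-labelled fibronectin into matrix | amount = 10000 AH1F cells/well | buffer or medium = DMEM plus 2% serum, read in PBS | incubation = 1 h cell adhesion before compound, then overnight fibronectin incubation | detection = fluorescence at 485 nm excitation, 525 nm emission | evaluation = percent inhibition as loss of matrix-bound fibronectin fluorescence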
Starred values were filed as active, the others as inactive; ! = not confirmed by another sample.

What do the screens show for `COc1ccccc1/C=C(/C(=O)OCC(=O)NCc1ccccc1)c1ccccc1`?
PGC1a acetyl inh: 92*; XiGFP reactiv: 0; Cneo AK release: 1; FN deposit inh: 4

What do the screens show for `CCC(=O)Nc1ccc2c(c1)OC[C@@H](C)N(C(=O)Cc1cccnc1)C[C@@H](C)[C@H](OC)CN(C)C2=O`?
F508del corr: 0; PGC1a acetyl inh: 4; DENV2 CPE: 27*; XiGFP reactiv: 0; Cneo AK release: 0; FN deposit inh: -5

How did COc1ccc(S(=O)(=O)N(C)C[C@H]2OCCCC[C@H](C)Oc3ccc(NC(=O)Cc4ccccc4)cc3C(=O)N([C@@H](C)CO)C[C@@H]2C)cc1 do in these assays?
F508del corr: -3; PGC1a acetyl inh: 6; DENV2 CPE: 27*; XiGFP reactiv: 0; Cneo AK release: 44; FN deposit inh: -4

What do the screens show for `Cc1noc(C)c1NC(=O)N(C)C[C@@H]1Oc2ccc(NC(=O)Cn3cnnn3)cc2CC(=O)N([C@H](C)CO)C[C@@H]1C`?
F508del corr: 1; PGC1a acetyl inh: 3; DENV2 CPE: 5; XiGFP reactiv: 0; Cneo AK release: -2; FN deposit inh: 6

How did O=C(Cc1ccccc1)N1CC(=O)N2[C@H](CO)[C@@H](c3ccc(-c4ccccc4)cc3)[C@@H]2C1 do in these assays?
F508del corr: 12*; PGC1a acetyl inh: 8; DENV2 CPE: 4; XiGFP reactiv: 0

What do the screens show for `CCCNC(=O)Nc1ccc2c(c1)C(=O)N(C)C[C@H](OC)[C@@H](C)CN(C(=O)C1CCCCC1)[C@@H](C)CO2`?
F508del corr: 0; PGC1a acetyl inh: 4; DENV2 CPE: -6; XiGFP reactiv: 0; Cneo AK release: 0

Results for C[C@@H]1CN([C@@H](C)CO)C(=O)c2cc(C3=CCCCC3)cnc2O[C@@H]1CN(C)Cc1cccnc1 ?
F508del corr: 0; PGC1a acetyl inh: 0; DENV2 CPE: 20*; XiGFP reactiv: 1; Cneo AK release: -1; FN deposit inh: 0

What do the screens show for `COc1ccc(NC(=O)N(C)C[C@@H]2Oc3ccc(NC(=O)Nc4cccc5ccccc45)cc3CC(=O)N([C@@H](C)CO)C[C@H]2C)cc1`?
F508del corr: 1; PGC1a acetyl inh: 3; DENV2 CPE: -7; XiGFP reactiv: 0; Cneo AK release: -1; FN deposit inh: -2

What do the screens show for `Cc1ccc(/C=C2/CNC/C(=C/c3ccc(C)cc3)C2=O)cc1`?
F508del corr: -9; PGC1a acetyl inh: 74*; DENV2 CPE: -1; XiGFP reactiv: 0; FN deposit inh: 0

How did COc1ccccc1-c1noc2c1C(=O)N(Cc1cn(Cc3ccccc3)nn1)CC2 do in these assays?
F508del corr: -2; PGC1a acetyl inh: -14; DENV2 CPE: 56*; XiGFP reactiv: 0; Cneo AK release: -1; FN deposit inh: 15

Results for Cn1c(SCC(=O)N2CCCC2)nc2c(c1=O)SCC2 ?
F508del corr: 3; DENV2 CPE: 59*; XiGFP reactiv: 0; Cneo AK release: 0; FN deposit inh: 5

Results for O=C(CC(F)(F)F)N1C[C@@H]2[C@H](c3ccccc31)[C@@H](CO)N2CC1CCCCC1 ?
F508del corr: -3; PGC1a acetyl inh: -1; DENV2 CPE: 3; XiGFP reactiv: 0; Cneo AK release: -5

What do the screens show for `O=C(C1CC1)N1CC[C@H]2[C@H](CO)Nc3ccc(-c4cccc(F)c4)cc3[C@H]21`?
F508del corr: 0; PGC1a acetyl inh: 2; DENV2 CPE: 32*; XiGFP reactiv: 0; Cneo AK release: -5; FN deposit inh: -1

How did COc1ccc(NC(=O)c2ccc(OCC3CCCO3)cc2)cc1Cl (stereo not drawn) do in these assays?
F508del corr: -1; PGC1a acetyl inh: 7; DENV2 CPE: 2; XiGFP reactiv: 0; Cneo AK release: -3; FN deposit inh: -1

How did CC(C)(O)c1cn([C@@H]2C[C@@H]3O[C@@H](CO)CC[C@@H]3O[C@@H]2CCc2ccc(-c3cccnc3)cc2)nn1 do in these assays?
F508del corr: -1; PGC1a acetyl inh: 4; DENV2 CPE: -7

Results for COc1ccc(C#Cc2cnc3c(c2)C(=O)N([C@@H](C)CO)C[C@H](C)[C@H](CN(C)C(C)=O)O3)cc1 ?
F508del corr: 2; PGC1a acetyl inh: 5; DENV2 CPE: 26*; XiGFP reactiv: -1; Cneo AK release: -1; FN deposit inh: -4

What do the screens show for `COCC(=O)Nc1ccc2c(c1)[C@@H]1C[C@@H](CC(=O)NC3CCCCC3)O[C@H](CO)[C@@H]1O2`?
F508del corr: -1; PGC1a acetyl inh: 0; DENV2 CPE: 2; XiGFP reactiv: 0; Cneo AK release: 39; FN deposit inh: 4

Results for O=C(COC(=O)c1ccc(Cl)nc1)Nc1ccc(Cl)cc1 ?
F508del corr: 0; PGC1a acetyl inh: 4; DENV2 CPE: -5; XiGFP reactiv: 0; Cneo AK release: 0; FN deposit inh: 5

What do the screens show for `Cc1c(CCC(=O)NCCCN2CCCC2=O)c(=O)oc2cc(O)ccc12`?
F508del corr: -2; PGC1a acetyl inh: -4; DENV2 CPE: 67*; Cneo AK release: 0

How did COc1ccc(OC)c(Nc2nc(-c3sc(NC(=O)CC(C)C)nc3C)cs2)c1 do in these assays?
F508del corr: 0; PGC1a acetyl inh: 8; DENV2 CPE: -5; XiGFP reactiv: 0; Cneo AK release: 0; FN deposit inh: -11

How did CCC(=O)Nc1ccc2c(c1)OC[C@H](C)N(C(=O)C1CCC1)C[C@H](C)[C@H](OC)CN(C)C2=O do in these assays?
F508del corr: 1; PGC1a acetyl inh: -10; DENV2 CPE: 5; XiGFP reactiv: -1; Cneo AK release: -5; FN deposit inh: -3

How did CCc1sc(N2[C@H](C#N)[C@@H](c3ccccc3-c3ccc(F)cc3)[C@@H]2CO)nc1C do in these assays?
F508del corr: 0; PGC1a acetyl inh: -4; DENV2 CPE: 12; XiGFP reactiv: 0; FN deposit inh: 11
